Data as given in ChEMBL document CHEMBL1153615, “Antiproliferative activity of arborescidine alkaloids and derivatives” (Eur J Med Chem, 2009).

Legend:
HL-60 = assay: Cytotoxicity against human HL60 cells after 3 days by MTT assay; format: functional, cell-based; conditions: HL-60, 72 h
Procedure, shortened: (§1)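 Human ATCC lines (MRC-5 normal lung fibroblasts, AGS gastric adenocarcinoma, HL-60 leukemia, SK-MES-1 lung cancer, J82 bladder carcinoma) seeded at 50,000 cells/mL in 96-well plates. Compounds added one day later in medium at 0 up to 100 µM for 3 days. Read-out by MTT reduction against untreated controls, with etoposide as reference. IC50 reported for S- and R-configured compounds.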

SK-MES-1 = assay: Cytotoxicity against human SKMES1 cells after 3 days by MTT assay; format: functional, cell-based; conditions: SK-MES-1, 72 h; procedure, shortened: as §1
AGS = assay: Cytotoxicity against human AGS cells after 3 days by MTT assay; format: functional, cell-based; conditions: 72 h; procedure, shortened: as §1
MRC5 = assay: Cytotoxicity against human MRC5 cells after 3 days by MTT assay; format: cell-based; conditions: MRC5, 72 h; procedure, shortened: as §1
J82 = assay: Cytotoxicity against human J82 cells after 3 days by MTT assay; format: functional, cell-based; conditions: J82, 72 h; procedure, shortened: as §1
KB = assay: Cytotoxicity against human KB cells at 30 uM; format: functional

| SMILES | IC50 (HL-60) [µM] | IC50 (SK-MES-1) [µM] | IC50 (AGS) [µM] | IC50 (MRC5) [µM] | IC50 (J82) [µM] | Activity (KB) [%] |
| --- | --- | --- | --- | --- | --- | --- |
| CN1CCc2c3n(c4cc(Br)ccc24)[C@@H](O)CCC[C@@H]31 | > 100 | > 100 | 30.9 | 31.9 | > 100 | 100 |
| COC(=O)N1CCc2c([nH]c3cc(Br)ccc23)[C@@H]1CCCC(O)CO (stereo not given in full) | > 100 | > 100 | > 100 | > 100 | > 100 | – |
| COC(=O)N1CCc2c3n(c4ccccc24)[C@@H](O)CCC[C@@H]31 | 96.6 | 25.1 | 16.8 | 35.7 | 72.8 | – |
| CN1CCc2c3n(c4cc(Br)ccc24)C=CCC[C@@H]31 | > 100 | 91.3 | > 100 | > 100 | 45.5 | 100 |
| COC(=O)N1CCc2c3n(c4cc(Br)ccc24)[C@@H](O)CCC[C@@H]31 | > 100 | 18.1 | 22.8 | 60 | 16.4 | – |
| C=CCCCC1c2[nH]c3ccccc3c2CCN1C (stereo not given) | > 100 | 58.6 | 34.5 | 42.2 | 76.4 | – |
| C=CCCCC1=NCCc2c1[nH]c1cc(Br)ccc21 | > 100 | 39.7 | 26.9 | 40.1 | 39.3 | – |
| COC(=O)N1CCc2c([nH]c3cc(Br)ccc23)[C@@H]1CCCC=O | 99.4 | 48.2 | 21.4 | 53.6 | 74.9 | – |
| C=CCCC[C@@H]1NCCc2c1[nH]c1ccccc21 | 69.3 | 19.1 | 14.3 | 20.1 | 25.7 | – |
| CN1CCc2c3n(c4ccccc24)C=CCC[C@@H]31 [DESBROMOARBORESCIDINEB] | > 100 | 32.3 | 41.7 | 62.6 | 29.5 | – |
| C=CCCC[C@@H]1NCCc2c1[nH]c1cc(Br)ccc21 | > 100 | 12.7 | 8.8 | 18.1 | 18.9 | – |
| CN1CCc2c3n(c4ccccc24)[C@@H](O)CCC[C@@H]31 [DESBROMOARBORESCIDINE C] | > 100 | > 100 | > 100 | > 100 | > 100 | – |
| COc1cc([C@@H]2c3cc4c(cc3[C@@H](O[C@@H]3O[C@@H]5CO[C@@H](C)O[C@H]5[C@H](O)[C@H]3O)[C@H]3COC(=O)[C@H]23)OCO4)cc(OC)c1O [ETOPOSIDE] | – | 2.8 | – | – | 2.5 | – |
| Brc1ccc2c3c([nH]c2c1)[C@@H]1CCCCN1CC3 [ARBORESCIDINE A] | 34.5 | > 100 | 65.3 | 71.6 | > 100 | 100 |
| C=CCCC[C@H]1c2[nH]c3ccccc3c2CCN1C(=O)OC | > 100 | > 100 | > 100 | > 100 | > 100 | – |
| C=CCCCC1=NCCc2c1[nH]c1ccccc21 | > 100 | 36.1 | 40.3 | 44.6 | 47.6 | – |
| C=CCCCC1c2[nH]c3cc(Br)ccc3c2CCN1C (stereo not given) | > 100 | 75.8 | 69.9 | 78.9 | 78.8 | – |
| COC(=O)N1CCc2c([nH]c3ccccc23)[C@@H]1CCCC(O)CO (stereo not given in full) | > 100 | 88.3 | 63.1 | > 100 | > 100 | – |
